In brackets after ≈: the same amount, converted by molar mass.
Legend:
Assay type in all cases: functional
[1] = system: Staphylococcus aureus; assay: Antimicrobial activity against methicillin-resistant Staphylococcus aureus 3202 after 24 hrs by broth microdilution method; conditions: Staphylococcus aureus, 3202, 24 h
In short: (§1)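 Colonies grown on nutrient agar with 5% ovine blood were suspended in PBS (pH 7.2–7.3), adjusted to 0.5 McFarland, and diluted 1:20 in Mueller–Hinton broth. Compounds were dissolved in DMSO (final ≤2.5%) and tested by NCCLS-modified broth microdilution with drug-free, sterility and broth+DMSO controls.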

[2] = system: Clostridium perfringens; assay: Antimicrobial activity against Clostridium perfringens CNCTC 5770 after 24 hrs by broth microdilution method; conditions: CNCTC 5770, 24 h
In short: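 Colonies grown on blood agar (nutrient agar, 5% ovine blood) were suspended in PBS pH 7.2–7.3, set to 0.5 McFarland, and diluted 1:20 in MH broth for the final inoculum. Compounds were in DMSO (≤2.5% final), tested by NCCLS-modified microdilution with drug-free, sterility and DMSO controls.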

[3] = system: Staphylococcus aureus; assay: Antimicrobial activity against methicillin-resistant Staphylococcus aureus 63718 after 24 hrs by broth microdilution method; conditions: Staphylococcus aureus, 63718, 24 h; in short: as §1
[4] = system: Pasteurella multocida; assay: Antimicrobial activity against Pasteurella multocida clinical isolate after 24 hrs by broth microdilution method
In short: (§2)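 Broth microdilution MIC in Mueller–Hinton broth, per modified NCCLS guidelines. Strains were grown on nutrient agar with 5% ovine blood. Colonies were suspended in PBS (pH 7.2–7.3), adjusted to 0.5 McFarland, then diluted 1:20 in MH broth. Compounds were in DMSO, ≤2.5% final. Drug-free, sterility and DMSO controls were included.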

[5] = system: Staphylococcus aureus; assay: Antimicrobial activity against methicillin-resistant Staphylococcus aureus 630 after 24 hrs by broth microdilution method; conditions: Staphylococcus aureus, 630, 24 h; in short: as §1
[6] = system: Staphylococcus aureus; assay: Antimicrobial activity against Staphylococcus aureus ATCC 29213 after 24 hrs by broth microdilution method; conditions: ATCC 29213, 24 h; in short: as §2
[7] = system: Bacillus cereus; assay: Antimicrobial activity against Bacillus cereus ATCC 14579 after 24 hrs by broth microdilution method; conditions: ATCC 14579, 24 h; in short: as §2
[8] = system: Mycobacterium kansasii; assay: Antimycobacterial activity against Mycobacterium kansasii DSM 44162 after 7 days; conditions: DSM 44162, 168 h
In short: (§3)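 MIC by broth microdilution in Middlebrook 7H9 with ADC enrichment. Compounds were dissolved in DMSO. Inoculum: colonies in sterile water adjusted to 0.5 McFarland, then diluted 1:1000 in sterile water. Drug-free, sterility and medium+DMSO controls were included. Wells were read visually after static incubation in the dark.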

[9] = system: Mycobacterium marinum; assay: Antimycobacterial activity against Mycobacterium marinum CAMP 5644 after 21 days; conditions: CAMP 5644, 504 h; in short: as §3
[10] = system: Mycolicibacterium smegmatis; assay: Antimycobacterial activity against Mycobacterium smegmatis ATCC 700084 after 3 days; conditions: ATCC 700084, 72 h
In short: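 Middlebrook 7H9 plus ADC broth microdilution MIC, with compounds in DMSO. Colonies were suspended in sterile water to 0.5 McFarland, then diluted 1:1000 in sterile water. Drug-free, sterility and DMSO controls were included. The visual read followed 3 days of static aerobic incubation at 37 °C in darkness.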

SMILES | MIC [1] [µM] | MIC [2] [µM] | MIC [3] [µM] | MIC [4] [µM] | MIC [5] [µM] | MIC [6] [µM] | MIC [7] [µM] | MIC [8] [µM] | MIC [9] [µM] | MIC [10] [µM]
O=C(Nc1ccc(Cl)c(Cl)c1)c1cc(Cl)ccc1O | 0.77 (≈ 0.244 µg/mL) | 0.03 (≈ 0.0095 µg/mL) | 0.77 (≈ 0.244 µg/mL) | 0.19 (≈ 0.0601 µg/mL) | 0.77 (≈ 0.244 µg/mL) | 0.79 (≈ 0.25 µg/mL) | 0.09 (≈ 0.0285 µg/mL) | – | – | –
O=C(Nc1ccc(Cl)c(Cl)c1)c1ccc(Cl)cc1O | 0.05 (≈ 0.0158 µg/mL) | 0.2 (≈ 0.0633 µg/mL) | 0.05 (≈ 0.0158 µg/mL) | 0.2 (≈ 0.0633 µg/mL) | 0.03 (≈ 0.0095 µg/mL) | 0.03 (≈ 0.0095 µg/mL) | ≤ 0.03 | 3.16 (≈ 1 µg/mL) | 3.16 (≈ 1 µg/mL) | 12.6 (≈ 4 µg/mL)
O=C(Nc1ccc([N+](=O)[O-])cc1)c1cc(Cl)ccc1O | 1.71 (≈ 0.5 µg/mL) | 1.71 (≈ 0.5 µg/mL) | 1.71 (≈ 0.5 µg/mL) | 0.03 (≈ 0.00878 µg/mL) | 0.85 (≈ 0.249 µg/mL) | 0.85 (≈ 0.249 µg/mL) | 0.85 (≈ 0.249 µg/mL) | ≤ 0.43 | 3.42 (≈ 1 µg/mL) | 13.7 (≈ 4 µg/mL)
O=C(Nc1ccc(Br)cc1)c1cc(Cl)ccc1O | 0.76 (≈ 0.248 µg/mL) | 3.06 (≈ 0.999 µg/mL) | 0.76 (≈ 0.248 µg/mL) | 0.19 (≈ 0.062 µg/mL) | 0.76 (≈ 0.248 µg/mL) | 0.76 (≈ 0.248 µg/mL) | 0.38 (≈ 0.124 µg/mL) | 6.12 (≈ 2 µg/mL) | 12.2 (≈ 4 µg/mL) | 24.5 (≈ 8 µg/mL)
O=C(Nc1ccc(C(F)(F)F)cc1)c1cc(Cl)ccc1O | 0.2 (≈ 0.0631 µg/mL) | 1.58 (≈ 0.499 µg/mL) | 0.1 (≈ 0.0316 µg/mL) | 0.2 (≈ 0.0631 µg/mL) | 0.2 (≈ 0.0631 µg/mL) | 0.03 (≈ 0.00947 µg/mL) | 0.1 (≈ 0.0316 µg/mL) | 1.58 (≈ 0.499 µg/mL) | ≤ 0.4 | 12.7 (≈ 4 µg/mL)
COc1ccc(NC(=O)c2cc(Cl)ccc2O)cc1 | > 921 | > 921 | > 921 | 28.8 (≈ 8 µg/mL) | > 921 | > 921 | > 921 | – | – | –
COc1ccc(NC(=O)[C@@H](NC(=O)c2cc(Cl)ccc2O)C(C)C)cc1 | > 679 | > 679 | > 679 | > 679 | > 679 | > 679 | > 679 | – | – | –
Cc1ccc(NC(=O)[C@H](C)NC(=O)c2cc(Cl)ccc2O)cc1 | > 769 | > 769 | > 769 | > 769 | > 769 | > 769 | > 769 | – | – | –
CC(C)[C@H](NC(=O)c1cc(Cl)ccc1O)C(=O)Nc1ccc(C(F)(F)F)cc1 | 4.82 (≈ 2 µg/mL) | 4.82 (≈ 2 µg/mL) | 9.64 (≈ 4 µg/mL) | > 617 | 4.82 (≈ 2 µg/mL) | 4.82 (≈ 2 µg/mL) | 2.41 (≈ 1 µg/mL) | 38.6 (≈ 16 µg/mL) | 77.1 (≈ 32 µg/mL) | 77.1 (≈ 32 µg/mL)
CC(C)[C@H](NC(=O)c1ccc(Cl)cc1O)C(=O)Nc1ccc(Br)cc1 | 9.39 (≈ 4 µg/mL) | 9.39 (≈ 4 µg/mL) | 18.8 (≈ 8 µg/mL) | > 601 | 9.39 (≈ 4 µg/mL) | 9.39 (≈ 4 µg/mL) | 2.34 (≈ 0.996 µg/mL) | 75.2 (≈ 32 µg/mL) | 150 (≈ 63.9 µg/mL) | 150 (≈ 63.9 µg/mL)
CC(C)[C@H](NC(=O)c1ccc(Cl)cc1O)C(=O)Nc1ccc(Cl)c(Cl)c1 | 2.4 (≈ 0.998 µg/mL) | 38.5 (≈ 16 µg/mL) | 4.81 (≈ 2 µg/mL) | > 615 | 2.4 (≈ 0.998 µg/mL) | 2.4 (≈ 0.998 µg/mL) | 1.2 (≈ 0.499 µg/mL) | 77 (≈ 32 µg/mL) | 77 (≈ 32 µg/mL) | 77 (≈ 32 µg/mL)
O=C(N[C@@H](Cc1ccccc1)C(=O)Nc1ccc(Cl)c(Cl)c1)c1ccc(Cl)cc1O | 1.07 (≈ 0.496 µg/mL) | 34.5 (≈ 16 µg/mL) | 2.15 (≈ 0.997 µg/mL) | > 552 | 2.15 (≈ 0.997 µg/mL) | 1.07 (≈ 0.496 µg/mL) | 1.07 (≈ 0.496 µg/mL) | 34.5 (≈ 16 µg/mL) | 138 (≈ 64 µg/mL) | 69 (≈ 32 µg/mL)
Cc1ccc(NC(=O)[C@H](Cc2ccccc2)NC(=O)c2cc(Cl)ccc2O)cc1 | > 626 | > 626 | > 626 | > 626 | > 626 | > 626 | > 626 | – | – | –
CC(C)[C@H](NC(=O)OCc1ccccc1)C(=O)Oc1ccc(Cl)cc1C(=O)Nc1ccccc1 | – | – | – | > 517 | – | > 517 | > 517 | – | – | –
Cc1ccc(NC(=O)c2cc(Cl)ccc2OC(=O)[C@H](C)NC(=O)OCc2ccccc2)cc1 | – | – | – | 2.14 (≈ 0.999 µg/mL) | – | 34.3 (≈ 16 µg/mL) | 7.13 (≈ 3.33 µg/mL) | 17.1 (≈ 8 µg/mL) | 68.5 (≈ 32 µg/mL) | > 548
Cc1ccc(NC(=O)c2cc(Cl)ccc2OC(=O)[C@@H](NC(=O)OCc2ccccc2)C(C)C)cc1 | – | – | – | 4.04 (≈ 2 µg/mL) | – | 32.3 (≈ 16 µg/mL) | 32.3 (≈ 16 µg/mL) | 129 (≈ 63.9 µg/mL) | 259 (≈ 128 µg/mL) | 259 (≈ 128 µg/mL)
Cc1ccc(NC(=O)c2cc(Cl)ccc2OC(=O)[C@H](Cc2ccccc2)NC(=O)OCc2ccccc2)cc1 | – | – | – | 7.36 (≈ 4 µg/mL) | – | – | 29.5 (≈ 16 µg/mL) | 58.9 (≈ 32 µg/mL) | 118 (≈ 64.1 µg/mL) | 236 (≈ 128 µg/mL)
Cc1ccc(NC(=O)[C@@H](NC(=O)c2cc(Cl)ccc2O)C(C)C)cc1 | 88.7 (≈ 32 µg/mL) | 88.7 (≈ 32 µg/mL) | > 709 | 88.7 (≈ 32 µg/mL) | > 709 | 88.7 (≈ 32 µg/mL) | 22.2 (≈ 8 µg/mL) | 88.7 (≈ 32 µg/mL) | 355 (≈ 128 µg/mL) | > 709
CC(C)[C@H](NC(=O)OCc1ccccc1)C(=O)Oc1ccc(Cl)cc1C(=O)Nc1ccc(Br)cc1 | 1.78 (≈ 0.997 µg/mL) | 3.57 (≈ 2 µg/mL) | 3.57 (≈ 2 µg/mL) | 0.89 (≈ 0.498 µg/mL) | 1.78 (≈ 0.997 µg/mL) | 3.57 (≈ 2 µg/mL) | 1.78 (≈ 0.997 µg/mL) | 14.3 (≈ 8 µg/mL) | 14.3 (≈ 8 µg/mL) | 57.2 (≈ 32 µg/mL)
O=C(N[C@@H](Cc1ccccc1)C(=O)Oc1ccc(Cl)cc1C(=O)Nc1ccc(Cl)c(Cl)c1)OCc1ccccc1 | 0.2 (≈ 0.12 µg/mL) | 1.67 (≈ 0.998 µg/mL) | 0.2 (≈ 0.12 µg/mL) | 0.83 (≈ 0.496 µg/mL) | 0.2 (≈ 0.12 µg/mL) | 1.67 (≈ 0.998 µg/mL) | 0.41 (≈ 0.245 µg/mL) | 13.4 (≈ 8 µg/mL) | 26.8 (≈ 16 µg/mL) | 26.8 (≈ 16 µg/mL)
CC1(C)S[C@@H]2[C@H](NC(=O)[C@H](N)c3ccccc3)C(=O)N2[C@H]1C(=O)O [AMPICILLIN] | > 45.8 | < 0.72 | > 45.8 | 1.43 (≈ 0.5 µg/mL) | > 45.8 | 5.72 (≈ 2 µg/mL) | > 45.8 | – | – | –
O=C(O)c1cn(C2CC2)c2cc(N3CCNCC3)c(F)cc2c1=O [CIPROFLOXACIN] | > 48.3 | – | > 48.3 | – | > 48.3 | > 48.3 | – | – | – | –
NNC(=O)c1ccncc1 [ISONIAZID] | – | – | – | – | – | – | – | – | 467 (≈ 64 µg/mL) | 117 (≈ 16 µg/mL)
